The test system of one test is Candida albicans. As to the kind of experiment: […] activity against Candida albicans ATCC 10231 at 50 ug/ml after 24 hrs by agar well diffusion method relative to nystatine. It is filed as functional. The following applies: ATCC 10231, 24 h. For orientation: A growth-free zone around the sample is the usual read-out of agar diffusion tests.
The next test concerns Aspergillus flavus. As to the kind of experiment: […] activity against Aspergillus flavus IMI 052104 at 50 ug/ml after 24 hrs by agar well diffusion method relative to control. The following applies: IMI 052104, 24 h. It is filed as functional.
For a further test, the system named is Staphylococcus aureus. As to the kind of experiment: Antibacterial activity against Staphylococcus aureus ATCC 25923 at 50 ug/ml after 24 hrs by agar well diffusion method. The test is classed as functional, organism-based.
Test [1] concerns Radical scavenging activity. As to the kind of experiment: Antioxidant activity assessed as DPPH free radical scavenging activity at 3.3 uM measured every 10 mins. It is filed as functional. An outline of the steps:
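Compound in methanol (0.5 mL) was added to 0.5 mL of 100 µM DPPH• stock solution, with a final compound level of 3.3 µM and DPPH•/substrate molar ratio 15 (radical in excess). Absorbance at 518 nm was read every 10 min until equilibrium. Methanol served as blank and caffeic acid as reference.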

For test [2], the system named is Fusarium graminearum. As to the kind of experiment: […] activity against Fusarium graminearum ATCC 24373 at 50 ug/ml after 24 hrs by agar well diffusion method relative to control. It is filed as functional. The following applies: ATCC 24373, 24 h.
A further test relates to Aspergillus niger. As to the kind of experiment: […] activity against Aspergillus niger A3 at 50 ug/ml after 24 hrs by agar well diffusion method relative to control. It is filed as functional. The following applies: A3, 24 h.
The test system of test [3] is Bacillus spizizenii. As to the kind of experiment: Antibacterial activity against Bacillus subtilis ATCC 6633 at 50 ug/ml after 24 hrs by agar well diffusion method. It is filed as functional.
The next test relates to Pseudomonas aeruginosa. As to the kind of experiment: Antibacterial activity against Pseudomonas aeruginosa ATCC 10145 at 50 ug/ml after 24 hrs by agar well diffusion method. It is filed as functional, organism-based.
Test [4] has as its target T1, Tyrosinase (Agaricus bisporus) (UniProt O42713).
T1 sequence (whole entry): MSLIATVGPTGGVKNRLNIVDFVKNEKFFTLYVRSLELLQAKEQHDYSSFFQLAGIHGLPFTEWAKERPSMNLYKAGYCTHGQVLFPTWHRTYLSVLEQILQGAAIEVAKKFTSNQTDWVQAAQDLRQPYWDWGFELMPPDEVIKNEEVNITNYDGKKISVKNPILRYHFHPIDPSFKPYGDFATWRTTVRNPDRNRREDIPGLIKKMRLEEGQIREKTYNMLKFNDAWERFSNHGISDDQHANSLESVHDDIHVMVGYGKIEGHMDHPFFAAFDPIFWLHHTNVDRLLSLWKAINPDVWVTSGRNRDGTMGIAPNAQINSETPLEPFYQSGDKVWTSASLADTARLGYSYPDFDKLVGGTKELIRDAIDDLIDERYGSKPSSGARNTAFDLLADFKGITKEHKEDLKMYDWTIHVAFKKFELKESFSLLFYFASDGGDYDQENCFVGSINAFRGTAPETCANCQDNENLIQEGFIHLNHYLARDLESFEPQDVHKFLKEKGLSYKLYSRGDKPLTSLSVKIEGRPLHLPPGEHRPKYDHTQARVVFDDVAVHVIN
As to the kind of experiment: Inhibition of mushroom tyrosinase using L-tyrosine as substrate at 23 uM after 30 mins by spectrophotometric analysis. An outline of the steps:
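Modified dopachrome method with L-tyrosine substrate, in 3 mL total: 1.0 mL 0.1 M phosphate buffer pH 6.8, 1.0 mL 1.5 mM tyrosine, 0.35 mL 0.2 mM inhibitor stock in DMSO, 0.35 mL water, and 0.30 mL mushroom tyrosinase at 192 U/mL. Reference used DMSO in place of inhibitor. Incubated 37 °C for 30 min, read at 475 nm; activity % = B/A × 100 (sample/reference absorbance).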

The subject of another test is Escherichia coli. As to the kind of experiment: Antibacterial activity against Escherichia coli ATCC 25922 at 50 ug/ml after 24 hrs by agar well diffusion method. It is filed as functional, organism-based.
The test system of test [5] is Fusarium graminearum. As to the kind of experiment: […] activity against Fusarium graminearum ATCC 24373 at 0.17 umol/ml after 24 hrs by agar well diffusion method relative to control. It is filed as functional, organism-based.
Test [6] deals with Bacillus spizizenii. As to the kind of experiment: Antibacterial activity against Bacillus subtilis ATCC 6633 at 50 ug/ml after 24 hrs by agar well diffusion method relative to amikacin. The following applies: ATCC 6633, 24 h. It is filed as functional. An outline of the steps: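 Agar well diffusion on dried overlays of each test strain. Wells of 7 mm received 100 µL of sample at 0.5 mg/mL in DMSO, with DMSO wells as negative control. Positive controls were an amikacin 30 µg disc for bacteria and 100 µL nystatin 10000 IU/mL for C. albicans. Plates were held 60 min at 4 °C for diffusion, then incubated 24 h at 30 or 37 °C. Inhibition zones were measured in mm, in triplicate, and growth inhibition was expressed relative to the positive control.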

Active and inactive are the calls of the source. No cut-off for these calls is given here.

As a reminder, the inhibition is the change of the read-out against control, counted positive when it falls. Turning to `O=C(O)/C(=C/c1ccccc1)c1cc(O)c(O)cc1C(=O)O`, the inhibition at 50 µg/mL is 40% in the test with Candida albicans, 43% in the test with Aspergillus flavus, 89% in the test on Fusarium graminearum [2] and 34% in the test with Aspergillus niger. Moreover, the inhibition result in the test on Staphylococcus aureus, with Bacillus spizizenii [3], with Pseudomonas aeruginosa and in the test on Escherichia coli was “inactive” throughout. Besides, the outcome in test [1] was Active. The inhibition entry (in test [4]; with Fusarium graminearum [5]) was “Active” in each case.
Consider `CC(C)(C)c1cc(/C=C(/C(=O)O)c2cc(O)c(O)cc2C(=O)O)cc(C(C)(C)C)c1O`, for which the inhibition at 50 µg/mL with Candida albicans came to 40%; in the test on Aspergillus flavus, 52%; with Fusarium graminearum [2] it was 76%; in the test on Aspergillus niger, 44%. The inhibition entry in the test with Staphylococcus aureus, with Bacillus spizizenii [3], in the test on Pseudomonas aeruginosa and in the test with Escherichia coli was “inactive” throughout. Also, the result in [1] was Active. Also, the inhibition result in test [4] is “Active”.
Consider `O=C(O)/C(=C/c1cc(O)c(O)c(O)c1)c1cc(O)c(O)cc1C(=O)O`, for which the inhibition at 50 µg/mL in the test with Candida albicans amounted to 40%; in the test on Aspergillus flavus, 42%; in the test on Fusarium graminearum [2], 71%; with Aspergillus niger it was 37%. For the same compound, the inhibition entry in the test with Staphylococcus aureus, with Bacillus spizizenii [3], in the test on Pseudomonas aeruginosa and with Escherichia coli was “inactive” throughout. For the same compound, the result in test [1] was Active. Moreover, the inhibition result in test [4] is “Active”.
Consider `O=C(O)/C(=C/c1ccc(O)c(O)c1)c1cc(O)c(O)cc1C(=O)O`, for which the inhibition at 50 µg/mL with Candida albicans amounted to 45%; with Aspergillus flavus it was 42%; in the test on Fusarium graminearum [2], 72%; in the test with Aspergillus niger, 37%. Further, the inhibition result with Staphylococcus aureus, in the test on Bacillus spizizenii [3], with Pseudomonas aeruginosa and in the test on Escherichia coli was “inactive” in each case. For the same compound, the outcome in [1] was Active. Besides, in test [4], the inhibition result was “Active”.
In the case of `O=C(O)/C(=C/c1ccc(O)cc1)c1cc(O)c(O)cc1C(=O)O`, the inhibition at 50 µg/mL is 34% with Candida albicans, 42% with Aspergillus flavus, 72% in the test on Fusarium graminearum [2] and 38% with Aspergillus niger. Moreover, the inhibition result with Staphylococcus aureus, with Bacillus spizizenii [3], with Pseudomonas aeruginosa and in the test with Escherichia coli was “inactive” throughout. Also, the result in test [1] was Active. The inhibition entry in [4] is “Active”.
For the compound `O=C(O)/C=C/c1ccc(O)c(O)c1` [CAFFEIC ACID], the inhibition at 50 µg/mL came to 16% with Aspergillus flavus, 63% with Fusarium graminearum [2] and 35% in the test with Aspergillus niger. Besides, in [1], the result was Active. Further, in [4], the inhibition result is “Active”.
`COc1cc(C(=O)O)c(/C(=C\c2cc(C(C)(C)C)c(O)c(C(C)(C)C)c2)C(=O)O)cc1OC`: the inhibition at 50 µg/mL with Candida albicans came out at 48%; with Bacillus spizizenii [6] it was 44%; in the test on Aspergillus flavus, 48%; in the test on Fusarium graminearum [2], 70%; with Aspergillus niger, 44%. For the same compound, the Activity in test [1] turned out to be 18%. Also, the inhibition entry in test [4] is “Active”.
On to `O=C(O)c1ccc(O)c(O)c1` [PROTOCATECHUIC ACID], for which the values for the inhibition at 50 µg/mL in the test on Aspergillus flavus, in the test with Fusarium graminearum [2] and in the test with Aspergillus niger were 9%, 76% and 40%, respectively. The result in [1] was Active. For the same compound, the inhibition result in test [4] is “Active”.
On to `Oc1ccc(O)cc1`, for which the inhibition result in test [4] is “Active”.

Source of the values: ChEMBL document CHEMBL2406978, “A novel one-pot synthesis and preliminary biological activity evaluation of cis-restricted polyhydroxy stilbenes incorporating protocatechuic acid and cinnamic acid fragments” (2013).
